Measured values from ChEMBL document CHEMBL2034907, “Indiosides G-K: steroidal glycosides with cytotoxic and anti-inflammatory activities from Solanum violaceum” (J Nat Prod, 2012).
≈ marks a conversion by molar mass, not a printed value.

What was measured:
Ca9-22 = assay: Cytotoxicity against human Ca9-22 cells by MTT assay; type: functional, cell-based
MDA-MB-231 = assay: Cytotoxicity against human MDA-MB-231 cells by MTT assay; type: functional, cell-based
HepG2 = assay: Cytotoxicity against human HepG2 cells by MTT assay; type: functional, cell-based
[1] = Cytotoxicity against human Hep3B cells by MTT assay; type: functional, cell-based, Hep 3B2
MCF7 = assay: Cytotoxicity against human MCF7 cells by MTT assay; type: functional, cell-based
A549 = assay: Cytotoxicity against human A549 cells by MTT assay; type: functional, cell-based
[2] = Antiinflammatory activity in human neutrophils assessed as inhibition of FMLP/CB-induced superoxide anion generation incubated for 5 mins prior to FMLP/CB-challenge measured after 10 mins by spectrophotometry; type: functional, cell-based; settings: Neutrophil
Summary of the method: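 Neutrophils isolated by dextran sedimentation and Ficoll centrifugation. Cells were given 0.5 mg/mL ferricytochrome c and 1 mM Ca2+ and equilibrated at 37 °C for 2 min. They were then exposed to drug for 5 min and to cytochalasin B (1 μg/mL) for 3 min, then activated with fMLP (100 nM) for 10 min. Read-out was SOD-inhibitable ferricytochrome c reduction at 550 nm, monitored continuously. Mean ± SEM, n = 3.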

[3] = Antiinflammatory activity in human neutrophils assessed as inhibition of FMLP/CB-induced elastase release at 10 ug/mL incubated for 5 mins prior to FMLP/CB-challenge by spectrophotometry; type: functional; settings: Neutrophil
Summary of the method: (§1)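 Neutrophils isolated from human blood by dextran sedimentation and Ficoll centrifugation, used at 6 × 10^5/mL with MeO-Suc-Ala-Ala-Pro-Val-p-nitroanilide (100 μM). Equilibrated 2 min at 37 °C, compound added for 5 min, then activated with fMLP (100 nM)/CB (0.5 μg/mL). Absorbance at 405 nm monitored continuously. Initial elastase release rate expressed as % of the fMLP/CB-activated DMSO control. PMSF positive control; mean ± SEM, n = 3.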

[4] = Cytotoxicity against human neutrophils assessed as increase in LDH level relative to control; type: cell-based; settings: neutrophil
Summary of the method: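 Lysed-cell reference made with 0.1% Triton X-100, 30 min at 37 °C. LDH in the cell-free medium was measured with a commercial kit. Result given as a percentage of total LDH release.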

[5] = Antiinflammatory activity in human neutrophils assessed as inhibition of FMLP/CB-induced elastase release incubated for 5 mins prior to FMLP/CB-challenge by spectrophotometry; type: functional, cell-based; settings: Neutrophil; summary of the method: as §1
Neutrophil = assay: Ratio of PMSF IC50 to compound IC50 for antiinflammatory activity assessed as inhibition of elastase release in human neutrophils; type: functional
[6] = Antiinflammatory activity in human neutrophils assessed as inhibition of FMLP/CB-induced superoxide anion generation at 10 ug/mL incubated for 5 mins prior to FMLP/CB-challenge measured after 10 mins by spectrophotometry; type: functional; settings: Neutrophil
Summary of the method: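 Human neutrophils isolated by dextran sedimentation and Ficoll centrifugation, supplemented with ferricytochrome c (0.5 mg/mL) and Ca2+ (1 mM). Equilibrated 2 min at 37 °C, compound added for 5 min, then cytochalasin B (1 μg/mL) for 3 min, then fMLP (100 nM) for 10 min. SOD-inhibitable ferricytochrome c reduction followed at 550 nm with stirring. Expressed as % of fMLP/CB-activated response. DPI positive control; mean ± SEM, n = 3.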

## C[C@H]1CC[C@]2(OC1)O[C@H]1C[C@H]3[C@@H]4CC=C5C[C@@H](O[C@@H]6O[C@H](CO)[C@@H](O)[C@H](O)[C@H]6O[C@@H]6O[C@@H](C)[C@H](O)[C@@H](O)[C@H]6O)CC[C@]5(C)[C@H]4CC[C@]3(C)[C@H]1[C@H]2C
Ca9-22
  IC50: 2.95 µg/mL (≈ 4.08 µM)
MDA-MB-231
  IC50: 6.12 µg/mL (≈ 8.47 µM)
HepG2
  IC50: 2.22 µg/mL (≈ 3.07 µM)
[1]
  IC50: 2.95 µg/mL (≈ 4.08 µM)
MCF7
  IC50: 4.78 µg/mL (≈ 6.61 µM)
A549
  IC50: 3.09 µg/mL (≈ 4.27 µM)

## C[C@H]1CC[C@@]2(OC1)O[C@H]1C[C@H]3[C@@H]4CC[C@H]5C[C@@H](O[C@@H]6O[C@H](CO)[C@@H](O[C@@H]7O[C@@H](C)[C@H](O)[C@@H](O)[C@H]7O)[C@H](O)[C@H]6O[C@@H]6O[C@@H](C)[C@H](O)[C@@H](O)[C@H]6O)CC[C@]5(C)[C@H]4CC[C@]3(C)[C@H]1[C@@H]2C
Ca9-22
  IC50: 6.76 µg/mL (≈ 7.76 µM)
MDA-MB-231
  IC50: 8.04 µg/mL (≈ 9.23 µM)
[2]
  IC50: 2.84 µg/mL (≈ 3.26 µM)
[3]
  inhibition at 10 µg/mL: 38.9%
[4]
  Activity: Toxic
HepG2
  IC50: 5.33 µg/mL (≈ 6.12 µM)
[1]
  IC50: 3.32 µg/mL (≈ 3.81 µM)
MCF7
  IC50: 11.6 µg/mL (≈ 13.3 µM)
A549
  IC50: 7.27 µg/mL (≈ 8.35 µM)

## C[C@H]1CC[C@@]2(OC1)O[C@H]1C[C@H]3[C@@H]4CC=C5C[C@@H](O[C@@H]6O[C@H](CO)[C@@H](O)[C@H](O)[C@H]6O[C@@H]6O[C@@H](C)[C@H](O)[C@@H](O)[C@H]6O)CC[C@]5(C)[C@H]4CC[C@]3(C)[C@H]1[C@@H]2C
Ca9-22
  IC50: 4.51 µg/mL (≈ 6.24 µM)
MDA-MB-231
  IC50: 7.25 µg/mL (≈ 10 µM)
HepG2
  IC50: 6.48 µg/mL (≈ 8.96 µM)
[1]
  IC50: 6.98 µg/mL (≈ 9.66 µM)
MCF7
  IC50: 5.84 µg/mL (≈ 8.08 µM)
A549
  IC50: 4.26 µg/mL (≈ 5.89 µM)

## C[C@H]1CC[C@@]2(OC1)O[C@H]1C[C@H]3[C@@H]4CC=C5C[C@@H](O[C@@H]6O[C@H](CO)[C@@H](O[C@@H]7O[C@@H](C)[C@H](O)[C@@H](O)[C@H]7O)[C@H](O)[C@H]6O[C@@H]6O[C@@H](C)[C@H](O)[C@@H](O)[C@H]6O)CC[C@]5(C)[C@H]4CC[C@]3(C)[C@H]1[C@@H]2C
Ca9-22
  IC50: 3.77 µg/mL (≈ 4.34 µM)
MDA-MB-231
  IC50: 5.84 µg/mL (≈ 6.72 µM)
[2]
  IC50: 1.62 µg/mL (≈ 1.86 µM)
[5]
  IC50: 4.04 µg/mL (≈ 4.65 µM)
[4]
  Activity: Toxic
Neutrophil
  Ratio IC50: 5
HepG2
  IC50: 6.44 µg/mL (≈ 7.41 µM)
[1]
  IC50: 2.87 µg/mL (≈ 3.3 µM)
MCF7
  IC50: 8.84 µg/mL (≈ 10.2 µM)
A549
  IC50: 4.09 µg/mL (≈ 4.71 µM)

## CC[C@H](CC[C@@H](C)[C@H]1CC[C@H]2[C@@H]3C(O)C=C4C[C@@H](O[C@@H]5O[C@H](CO)[C@@H](O)[C@H](O)[C@H]5O)CC[C@]4(C)[C@H]3CC[C@]12C)C(C)C (some centres not stated)
Ca9-22
  IC50: > 20 µg/mL
MDA-MB-231
  IC50: > 20 µg/mL
HepG2
  IC50: > 20 µg/mL
[1]
  IC50: > 20 µg/mL
MCF7
  IC50: > 20 µg/mL
A549
  IC50: > 20 µg/mL

## C[C@@H]1CC[C@]2(OC1)O[C@H]1C[C@H]3[C@@H]4CC=C5C[C@@H](O[C@@H]6O[C@H](CO)[C@@H](O[C@@H]7O[C@@H](C)[C@H](O)[C@@H](O)[C@H]7O)[C@H](O)[C@H]6O)CC[C@]5(C)[C@H]4CC[C@]3(C)[C@H]1[C@H]2C [BORASSOSIDE D]
Ca9-22
  IC50: > 20 µg/mL
MDA-MB-231
  IC50: > 20 µg/mL
HepG2
  IC50: > 20 µg/mL
[1]
  IC50: > 20 µg/mL
MCF7
  IC50: > 20 µg/mL
A549
  IC50: > 20 µg/mL

## C[C@H]1CC[C@]2(OC1)O[C@H]1C[C@H]3[C@@H]4CC=C5C[C@@H](O[C@@H]6O[C@H](CO)[C@@H](O[C@@H]7O[C@@H](C)[C@H](O)[C@@H](O)[C@H]7O)[C@H](O)[C@H]6O[C@@H]6O[C@@H](C)[C@H](O)[C@@H](O)[C@H]6O)CC[C@]5(C)[C@H]4CC[C@]3(C)[C@H]1[C@H]2C [BORASSOSIDE E]
Ca9-22
  IC50: 2.33 µg/mL (≈ 2.68 µM)
MDA-MB-231
  IC50: 2.75 µg/mL (≈ 3.16 µM)
[2]
  IC50: 0.62 µg/mL (≈ 0.713 µM)
[5]
  IC50: 111 µg/mL (≈ 128 µM)
[4]
  Activity: Toxic
HepG2
  IC50: 1.83 µg/mL (≈ 2.11 µM)
[1]
  IC50: 2.03 µg/mL (≈ 2.34 µM)
MCF7
  IC50: 2.61 µg/mL (≈ 3 µM)
A549
  IC50: 2.34 µg/mL (≈ 2.69 µM)

## c1ccc2c(c1)[I+]c1ccccc1-2 [DIPHENYLENEIODONIUM]
[2]
  IC50: 0.22 µg/mL

## COc1cccc2c1C(=O)c1c(O)c3c(c(O)c1C2=O)C[C@@](O)(C(=O)CO)C[C@@H]3O[C@H]1C[C@H](N)[C@H](O)[C@H](C)O1 [DOXORUBICIN]
Ca9-22
  IC50: 0.31 µg/mL (≈ 0.57 µM)
MDA-MB-231
  IC50: 1.39 µg/mL (≈ 2.56 µM)
[1]
  IC50: 1.31 µg/mL (≈ 2.41 µM)
MCF7
  IC50: 0.8 µg/mL (≈ 1.47 µM)
A549
  IC50: 1.4 µg/mL (≈ 2.58 µM)

## O=C(/C=C/c1ccc(O)cc1)NCCc1ccc(O)cc1 [N-P-COUMAROYL TYRAMINE]
Ca9-22
  IC50: 12.3 µg/mL (≈ 43.3 µM)
MDA-MB-231
  IC50: > 20 µg/mL
[6]
  inhibition at 10 µg/mL: 23.2%
[3]
  inhibition at 10 µg/mL: -0.17%
[4]
  Activity: Non-toxic
HepG2
  IC50: 9.57 µg/mL (≈ 33.8 µM)
[1]
  IC50: 11.2 µg/mL (≈ 39.6 µM)
MCF7
  IC50: > 20 µg/mL
A549
  IC50: 15.2 µg/mL (≈ 53.7 µM)

## O=S(=O)(F)Cc1ccccc1 [PHENYLMETHYLSULFONYLFLUORIDE]
[5]
  IC50: 22.8 µg/mL (≈ 131 µM)

## CC[C@H](CC[C@@H](C)[C@H]1CC[C@H]2[C@@H]3CC=C4C[C@@H](O[C@@H]5O[C@H](CO)[C@@H](O)[C@H](O)[C@H]5O)CC[C@]4(C)[C@H]3CC[C@]12C)C(C)C [SITOGLUSIDE]
Ca9-22
  IC50: > 20 µg/mL
MDA-MB-231
  IC50: > 20 µg/mL
[6]
  inhibition at 10 µg/mL: 24.9%
[3]
  inhibition at 10 µg/mL: 1.58%
HepG2
  IC50: > 20 µg/mL
[1]
  IC50: > 20 µg/mL
MCF7
  IC50: > 20 µg/mL
A549
  IC50: > 20 µg/mL

## C/C(=C\CO)CC[C@@H]1[C@@]2(C)CC[C@H](O[C@@H]3O[C@H](CO)[C@@H](O)[C@H](O)[C@H]3O)C(C)(C)[C@@H]2CC[C@]1(C)O [TRICALYSIOSIDE U]
Ca9-22
  IC50: > 20 µg/mL
MDA-MB-231
  IC50: > 20 µg/mL
HepG2
  IC50: > 20 µg/mL
[1]
  IC50: > 20 µg/mL
MCF7
  IC50: > 20 µg/mL
A549
  IC50: > 20 µg/mL
